# From ChEMBL document CHEMBL5696442, “Discovery of type II inhibitors of TGFβ-activated kinase 1 (TAK1) and mitogen-activated protein kinase kinase kinase kinase 2 (MAP4K2)” (J Med Chem, 2015)
# Active and inactive are the calls of the source. No cut-off for these calls is given here.
# What was measured:
# [1] = target: Serine/threonine-protein kinase 10 (Homo sapiens) (UniProt O94804); experiment: Inhibition of LOK Lys2 labeling site harbouring IIHRDLKAGNVLMTLEGDIR in human Huh-7 cell lysate at 1 uM by KiNativ Profiling analysis relative to control; type: subcellular
# [2] = target: Mitogen-activated protein kinase 9 (Homo sapiens, UniProt P45984); experiment: Inhibition of JNK2 Lys2 labeling site in human Huh-7 cells at 1 uM by KiNativ Profiling analysis relative to control; type: cell-based
# [3] = target: Non-receptor tyrosine-protein kinase TYK2 (Homo sapiens) (UniProt P29597); experiment: Inhibition of TYK2 JH2 pseudokinase domain (unknown origin) at 10 uM by Ambit Kinomescan binding assay
# Sequence of Non-receptor tyrosine-protein kinase TYK2 (Homo sapiens) (P29597 whole entry, the tested form may be a part): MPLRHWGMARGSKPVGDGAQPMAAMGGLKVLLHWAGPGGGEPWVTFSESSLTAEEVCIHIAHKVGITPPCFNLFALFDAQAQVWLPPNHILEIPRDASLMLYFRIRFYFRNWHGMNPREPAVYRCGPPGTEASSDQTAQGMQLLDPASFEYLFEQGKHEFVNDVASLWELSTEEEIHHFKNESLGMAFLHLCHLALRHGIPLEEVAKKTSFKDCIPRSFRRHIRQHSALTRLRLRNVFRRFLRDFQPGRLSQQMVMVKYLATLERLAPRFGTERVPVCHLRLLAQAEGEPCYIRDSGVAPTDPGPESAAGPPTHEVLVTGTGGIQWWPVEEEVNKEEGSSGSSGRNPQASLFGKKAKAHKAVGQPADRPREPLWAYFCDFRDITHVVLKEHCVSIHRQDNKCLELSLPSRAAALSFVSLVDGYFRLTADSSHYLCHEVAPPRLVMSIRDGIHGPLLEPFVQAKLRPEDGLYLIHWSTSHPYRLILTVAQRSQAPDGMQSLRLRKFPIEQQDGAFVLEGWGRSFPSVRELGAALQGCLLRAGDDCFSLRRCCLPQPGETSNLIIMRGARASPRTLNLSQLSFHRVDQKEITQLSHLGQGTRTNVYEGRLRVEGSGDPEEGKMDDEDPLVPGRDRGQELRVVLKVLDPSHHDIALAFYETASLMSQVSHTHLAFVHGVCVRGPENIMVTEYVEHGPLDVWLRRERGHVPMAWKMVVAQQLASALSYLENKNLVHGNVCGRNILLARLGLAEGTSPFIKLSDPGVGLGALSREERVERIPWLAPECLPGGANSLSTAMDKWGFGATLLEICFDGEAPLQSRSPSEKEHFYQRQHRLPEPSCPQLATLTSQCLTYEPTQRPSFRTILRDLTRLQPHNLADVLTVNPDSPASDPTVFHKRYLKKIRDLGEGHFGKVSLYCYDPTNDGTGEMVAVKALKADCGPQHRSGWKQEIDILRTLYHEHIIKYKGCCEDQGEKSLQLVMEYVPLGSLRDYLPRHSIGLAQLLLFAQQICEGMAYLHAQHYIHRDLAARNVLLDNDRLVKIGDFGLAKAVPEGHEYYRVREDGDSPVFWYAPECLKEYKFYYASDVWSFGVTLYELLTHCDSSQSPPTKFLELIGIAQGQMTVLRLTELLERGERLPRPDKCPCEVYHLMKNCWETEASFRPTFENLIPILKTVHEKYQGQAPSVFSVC
# [4] = target: Cyclin-dependent kinase 1 (Homo sapiens) (UniProt P06493); experiment: Inhibition of CDC2 K2 labeling site harbouring DLKPQNLLIDDKGTIK in human Huh-7 cells at 1 uM by KiNativ Profiling analysis relative to control; type: cell-based
# [5] = system: Epidermal growth factor receptor (Homo sapiens), P00533 [L858R]; experiment: Inhibition of EGFR L858R mutant (unknown origin) at 10 uM by Ambit Kinomescan binding assay relative to control
# [6] = target: p38 delta/gamma (Homo sapiens) (UniProt O15264+P53778); experiment: Inhibition of p38d/g K2 labeling site in human Huh-7 cells at 1 uM by KiNativ Profiling analysis relative to control; type: cell-based
# [7] = target: Mitogen-activated protein kinase kinase kinase 20 (Homo sapiens, UniProt Q9NYL2); experiment: Inhibition of ZAK Lys1 labeling site in human A-375 cells at 0.5 uM by KiNativ Profiling analysis relative to control; type: cell-based
# [8] = target: Non-receptor tyrosine-protein kinase TYK2 (Homo sapiens) (UniProt P29597); experiment: Inhibition of TYK2 JH1 catalytic domain (unknown origin) at 10 uM by Ambit Kinomescan binding assay relative to control; values are per cent of control
# [9] = target: Epidermal growth factor receptor (Homo sapiens) (UniProt P00533); experiment: Inhibition of EGFR (unknown origin) at 10 uM by Ambit Kinomescan binding assay relative to control
# Sequence of Epidermal growth factor receptor (Homo sapiens) (P00533 whole entry): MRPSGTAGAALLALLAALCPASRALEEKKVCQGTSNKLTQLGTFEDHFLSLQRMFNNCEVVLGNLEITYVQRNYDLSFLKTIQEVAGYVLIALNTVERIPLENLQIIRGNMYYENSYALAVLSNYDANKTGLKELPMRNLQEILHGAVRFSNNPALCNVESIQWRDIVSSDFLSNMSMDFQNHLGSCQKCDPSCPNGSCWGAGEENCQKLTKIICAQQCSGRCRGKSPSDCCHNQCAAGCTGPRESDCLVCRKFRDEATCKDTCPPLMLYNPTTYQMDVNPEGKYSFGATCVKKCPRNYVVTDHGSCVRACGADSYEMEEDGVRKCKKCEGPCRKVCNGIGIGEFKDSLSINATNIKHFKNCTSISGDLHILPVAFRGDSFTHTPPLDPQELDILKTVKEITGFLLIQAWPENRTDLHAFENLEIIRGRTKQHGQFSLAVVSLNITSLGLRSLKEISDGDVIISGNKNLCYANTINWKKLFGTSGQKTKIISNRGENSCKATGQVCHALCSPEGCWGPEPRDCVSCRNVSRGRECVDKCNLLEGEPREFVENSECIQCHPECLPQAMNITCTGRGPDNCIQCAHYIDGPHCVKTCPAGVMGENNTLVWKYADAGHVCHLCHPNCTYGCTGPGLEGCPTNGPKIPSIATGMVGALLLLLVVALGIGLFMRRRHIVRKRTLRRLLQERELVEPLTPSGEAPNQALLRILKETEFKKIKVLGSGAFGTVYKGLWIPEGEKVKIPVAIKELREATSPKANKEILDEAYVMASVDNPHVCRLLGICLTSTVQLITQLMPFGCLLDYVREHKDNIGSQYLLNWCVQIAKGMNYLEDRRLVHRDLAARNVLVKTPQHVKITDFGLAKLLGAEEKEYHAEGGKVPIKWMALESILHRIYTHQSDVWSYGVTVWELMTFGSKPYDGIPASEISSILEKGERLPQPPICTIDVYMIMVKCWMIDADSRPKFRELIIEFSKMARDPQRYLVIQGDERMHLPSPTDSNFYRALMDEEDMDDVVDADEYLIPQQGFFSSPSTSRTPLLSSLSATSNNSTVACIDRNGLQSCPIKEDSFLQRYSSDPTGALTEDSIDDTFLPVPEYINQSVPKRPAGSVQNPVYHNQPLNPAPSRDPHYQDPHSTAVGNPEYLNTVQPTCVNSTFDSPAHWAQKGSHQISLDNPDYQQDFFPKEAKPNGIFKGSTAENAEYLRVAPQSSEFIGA
# [10] = target: Serine/threonine-protein kinase pim-3 (Homo sapiens) (UniProt Q86V86); experiment: Inhibition of PIM3 (unknown origin) at 10 uM by Ambit Kinomescan binding assay
# [11] = target: Focal adhesion kinase 1 (Homo sapiens) (UniProt Q05397); experiment: Inhibition of FAK (unknown origin) at 10 uM by Ambit Kinomescan binding assay relative to control
# [12] = target: Tyrosine-protein kinase Fer (Homo sapiens, UniProt P16591); experiment: Inhibition of FER (unknown origin) ACT labeling site by KiNativ Profiling analysis
# [13] = target: STE20-like serine/threonine-protein kinase (Homo sapiens) (UniProt Q9H2G2); experiment: Inhibition of SLK K2 labeling site harbouring IIHRDLKAGNILFTLDGDIK in human Huh-7 cells at 10 uM by KiNativ Profiling analysis relative to control; type: cell-based
# [14] = target: Vascular endothelial growth factor receptor 3 (Homo sapiens) (UniProt P35916); experiment: Inhibition of FLT4 (unknown origin) at 10 uM by Ambit Kinomescan binding assay relative to control
# Sequence of Vascular endothelial growth factor receptor 3 (Homo sapiens) (P35916 whole entry): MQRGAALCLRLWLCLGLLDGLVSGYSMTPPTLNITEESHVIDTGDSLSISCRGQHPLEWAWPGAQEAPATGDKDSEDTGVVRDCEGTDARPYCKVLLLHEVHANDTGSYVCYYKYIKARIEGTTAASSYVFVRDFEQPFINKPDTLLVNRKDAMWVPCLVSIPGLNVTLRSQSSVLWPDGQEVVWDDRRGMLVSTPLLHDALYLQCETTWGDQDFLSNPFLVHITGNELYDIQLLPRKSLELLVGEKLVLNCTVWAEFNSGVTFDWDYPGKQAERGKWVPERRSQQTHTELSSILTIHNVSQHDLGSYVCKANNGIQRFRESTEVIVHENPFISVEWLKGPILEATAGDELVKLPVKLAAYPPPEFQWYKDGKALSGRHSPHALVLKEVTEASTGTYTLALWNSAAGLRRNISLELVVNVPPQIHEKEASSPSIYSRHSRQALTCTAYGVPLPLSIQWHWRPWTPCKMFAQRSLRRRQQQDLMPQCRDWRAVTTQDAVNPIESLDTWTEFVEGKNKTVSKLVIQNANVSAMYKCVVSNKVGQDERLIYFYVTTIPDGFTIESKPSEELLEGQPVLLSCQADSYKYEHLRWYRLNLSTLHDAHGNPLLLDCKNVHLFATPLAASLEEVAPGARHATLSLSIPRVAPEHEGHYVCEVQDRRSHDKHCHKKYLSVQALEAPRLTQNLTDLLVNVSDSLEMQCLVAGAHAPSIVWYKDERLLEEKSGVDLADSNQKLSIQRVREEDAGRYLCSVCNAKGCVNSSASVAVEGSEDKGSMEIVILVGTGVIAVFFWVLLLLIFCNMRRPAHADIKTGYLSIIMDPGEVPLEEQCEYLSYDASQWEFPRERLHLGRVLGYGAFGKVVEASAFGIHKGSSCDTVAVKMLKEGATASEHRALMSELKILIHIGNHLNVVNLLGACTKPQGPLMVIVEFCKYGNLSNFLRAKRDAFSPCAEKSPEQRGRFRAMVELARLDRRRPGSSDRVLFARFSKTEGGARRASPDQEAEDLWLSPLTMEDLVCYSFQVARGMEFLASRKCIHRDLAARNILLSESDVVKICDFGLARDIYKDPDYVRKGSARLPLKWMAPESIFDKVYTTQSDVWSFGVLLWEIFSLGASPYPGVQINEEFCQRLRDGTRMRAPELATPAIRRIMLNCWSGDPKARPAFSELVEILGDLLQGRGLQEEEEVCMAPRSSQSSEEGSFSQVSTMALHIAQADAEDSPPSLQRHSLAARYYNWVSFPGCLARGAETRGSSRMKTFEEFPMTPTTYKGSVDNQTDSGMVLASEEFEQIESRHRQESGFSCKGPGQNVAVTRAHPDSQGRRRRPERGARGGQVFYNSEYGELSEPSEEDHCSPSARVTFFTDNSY
# [15] = target: Serine/threonine-protein kinase 3/4 (Homo sapiens) (UniProt Q13043+Q13188); experiment: Inhibition of MST1/2 K2 labeling site in human Huh-7 cells at 10 uM by KiNativ Profiling analysis relative to control; type: cell-based
# [16] = target: Casein kinase I isoform alpha (Homo sapiens) (UniProt P48729); experiment: Inhibition of CK1 alpha K2 labeling site in human Huh-7 cells at 1 uM by KiNativ Profiling analysis relative to control; type: cell-based
# [17] = target: Calcium/calmodulin-dependent protein kinase type II subunit gamma (Homo sapiens) (UniProt Q13555); experiment: Inhibition of CaMK2g K1 labeling site in human Huh-7 cells at 10 uM by KiNativ Profiling analysis relative to control; type: cell-based
# Sequence of Calcium/calmodulin-dependent protein kinase type II subunit gamma (Homo sapiens) (Q13555 whole entry): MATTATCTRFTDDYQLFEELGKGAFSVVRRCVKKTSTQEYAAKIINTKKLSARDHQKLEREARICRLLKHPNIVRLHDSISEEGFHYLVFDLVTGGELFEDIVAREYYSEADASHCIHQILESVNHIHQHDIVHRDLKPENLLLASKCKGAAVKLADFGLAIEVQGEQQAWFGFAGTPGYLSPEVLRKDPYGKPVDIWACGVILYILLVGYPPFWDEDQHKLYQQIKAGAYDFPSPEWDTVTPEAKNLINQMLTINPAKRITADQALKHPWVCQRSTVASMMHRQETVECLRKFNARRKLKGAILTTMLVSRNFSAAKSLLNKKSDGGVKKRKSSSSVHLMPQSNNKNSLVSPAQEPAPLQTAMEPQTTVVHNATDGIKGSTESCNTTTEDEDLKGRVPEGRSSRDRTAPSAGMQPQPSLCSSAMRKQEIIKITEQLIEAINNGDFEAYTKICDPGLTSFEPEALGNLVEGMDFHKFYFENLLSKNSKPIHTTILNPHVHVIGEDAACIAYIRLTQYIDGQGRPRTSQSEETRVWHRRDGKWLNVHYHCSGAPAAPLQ
# [18] = target: Macrophage colony-stimulating factor 1 receptor (Homo sapiens) (UniProt P07333); experiment: Inhibition of CSF1R (unknown origin) at 10 uM by Ambit Kinomescan binding assay relative to control
# [19] = target: Cyclin-dependent kinase 17 (Homo sapiens) (UniProt Q00537); experiment: Inhibition of PCTK2 (unknown origin) at 10 uM by Ambit Kinomescan binding assay relative to control
# [20] = target: Ephrin type-A receptor 7 (Homo sapiens) (UniProt Q15375); experiment: Inhibition of EPHA7 (unknown origin) at 10 uM by Ambit Kinomescan binding assay
# [21] = target: Serine/threonine-protein kinase PAK 1 (Homo sapiens) (UniProt Q13153); experiment: Inhibition of PAK1 (unknown origin) at 1 uM by Ambit Kinomescan binding assay relative to control; values are per cent of control
# [22] = target: Ribosomal protein S6 kinase alpha-1 (Homo sapiens) (UniProt Q15418); experiment: Inhibition of C-terminal RSK1 kinase domain 2 (unknown origin) at 1 uM by Ambit Kinomescan binding assay relative to control
# In short: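 In vitro ATP-site competition binding assay against a panel of over 420 kinases (KinomeScan), with compound tested at 10 or 1 μM.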
# [23] = target: T1, Dual specificity mitogen-activated protein kinase kinase 6 (Homo sapiens) (UniProt P52564); experiment: Inhibition of MEK6 (unknown origin) at 1 uM by Ambit Kinomescan binding assay relative to control; values are per cent of control
# T1 sequence (whole entry): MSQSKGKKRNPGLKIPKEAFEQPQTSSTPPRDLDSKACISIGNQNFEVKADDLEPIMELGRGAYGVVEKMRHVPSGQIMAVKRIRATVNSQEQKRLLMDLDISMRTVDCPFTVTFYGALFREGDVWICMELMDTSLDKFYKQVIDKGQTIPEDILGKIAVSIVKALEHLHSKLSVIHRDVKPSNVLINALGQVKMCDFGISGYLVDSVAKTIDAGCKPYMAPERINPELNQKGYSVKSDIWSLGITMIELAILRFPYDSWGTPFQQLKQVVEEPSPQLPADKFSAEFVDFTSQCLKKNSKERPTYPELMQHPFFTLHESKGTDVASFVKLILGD
# [24] = target: DNA-PK/Ku70/Ku85 (Homo sapiens) (UniProt P78527+P12956+P13010); experiment: Inhibition of DNAPK ATP labeling site harbouring GHDEREHPFLVKGGEDLR in human A-375 cells at 0.05 uM by KiNativ Profiling analysis relative to control; type: cell-based
# [25] = target: Ephrin type-A receptor 3 (Homo sapiens) (UniProt P29320); experiment: Inhibition of EPHA3 (unknown origin) at 1 uM by Ambit Kinomescan binding assay relative to control; values are per cent of control
# [26] = target: Bone morphogenetic protein receptor type-1A (Homo sapiens) (UniProt P36894); experiment: Inhibition of BMPR1A (unknown origin) at 1 uM by Ambit Kinomescan binding assay relative to control; values are per cent of control
# Sequence of Bone morphogenetic protein receptor type-1A (Homo sapiens) (P36894 whole entry): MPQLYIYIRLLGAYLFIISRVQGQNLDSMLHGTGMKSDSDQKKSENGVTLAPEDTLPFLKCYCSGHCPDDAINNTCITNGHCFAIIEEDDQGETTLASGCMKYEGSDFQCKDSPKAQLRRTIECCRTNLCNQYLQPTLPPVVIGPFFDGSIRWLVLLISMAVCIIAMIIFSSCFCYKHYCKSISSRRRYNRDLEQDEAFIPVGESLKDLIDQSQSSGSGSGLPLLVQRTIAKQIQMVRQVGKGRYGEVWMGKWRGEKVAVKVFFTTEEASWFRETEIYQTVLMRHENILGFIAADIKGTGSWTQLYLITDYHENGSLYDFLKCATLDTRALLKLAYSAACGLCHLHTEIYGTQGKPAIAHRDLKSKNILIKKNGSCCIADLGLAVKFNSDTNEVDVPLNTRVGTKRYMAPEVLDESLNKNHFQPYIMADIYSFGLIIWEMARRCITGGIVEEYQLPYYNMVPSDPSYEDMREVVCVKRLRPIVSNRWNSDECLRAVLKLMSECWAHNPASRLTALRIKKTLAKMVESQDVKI
structure (smiles),measurement,setting,value
CNc1cc(Oc2cc(C(=O)Nc3cc(N4CCN(C)CC4)cc(C(F)(F)F)c3)ccc2C)ncn1,inhibition,[1],12.3%
same,inhibition,[2],14.5%
CCN1CCN(Cc2ccc(NC(=O)c3ccc(C)c(Oc4ccnc5[nH]ccc45)c3)cc2C(F)(F)F)CC1,inhibition,[3],inactive
same,inhibition,[4],7.9%
same,inhibition,[5],14%
same,inhibition,[6],25.2%
same,inhibition,[7],93%
same,residual activity,[8],0%
same,inhibition,[9],5.6%
same,inhibition,[10],inactive
same,inhibition,[11],23%
same,IC50,[12],0.0823 µM
same,inhibition,[13],15.7%
same,inhibition,[14],0.2%
same,inhibition,[15],-9.8%
same,inhibition,[16],2.9%
same,inhibition,[17],0%
same,inhibition,[18],0%
same,inhibition,[19],0.1%
same,inhibition,[20],inactive
CCN1CCN(Cc2ccc(NC(=O)c3ccc(C)c(/C=C/c4cnc5[nH]ccc5c4OC)c3)cc2C(F)(F)F)CC1,residual activity,[21],100%
same,inhibition,[22],50%
same,residual activity,[23],100%
same,inhibition,[24],21.3%
same,residual activity,[25],5.7%
same,residual activity,[26],100%
